The list is not random: actives were taken first. Their share in the collection is about 2.1%.
A3G deaminase: inhibitors of human APOBEC3G DNA deaminase. Q9HC16. recombinant A3G, ssDNA deamination FAM/TAMRA fluorescence. inhibition, % at 20 µM. hit rate 0.28% among 330,000;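 active means inhibition of at least 40% at 20 µM, with no more than 30% in the related APOBEC3A deaminase screen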;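 further: plate controls were DMSO wells with A3G for no effect and wells lacking A3G enzyme for full effect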
Target sequence (Q9HC16 whole entry, looked up): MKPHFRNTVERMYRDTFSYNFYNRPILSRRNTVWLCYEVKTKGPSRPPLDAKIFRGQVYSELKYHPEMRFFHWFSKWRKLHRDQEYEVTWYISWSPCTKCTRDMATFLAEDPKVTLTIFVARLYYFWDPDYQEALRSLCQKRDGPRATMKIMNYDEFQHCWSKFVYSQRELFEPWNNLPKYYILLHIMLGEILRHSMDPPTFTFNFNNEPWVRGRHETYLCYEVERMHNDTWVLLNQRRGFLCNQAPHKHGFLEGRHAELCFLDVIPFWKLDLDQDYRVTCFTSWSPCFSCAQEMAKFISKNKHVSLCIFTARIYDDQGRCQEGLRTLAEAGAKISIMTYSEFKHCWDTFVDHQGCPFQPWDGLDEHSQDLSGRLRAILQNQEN
ASAP1 inh: blocks human ASAP1-stimulated Arf1 GTP hydrolysis. hit rate 0.19% among 360,000. GDP FP detection. inhibition, % at 16.5 µM; in the data active means inhibition above about 25%;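 further: 0% = vehicle with enzyme and substrate and 100% = no enzyme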
ARFGAP1 inhibitor: rat ARFGAP1 inhibition; Q62848; Arfgap1-stimulated ARF1 GTP hydrolysis, GDP FP detection; inhibition, % at 16.5 µM; hit rate 0.26% among 360,000; AID 651572;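 active means inhibition above a per-plate limit, mean inhibition of low control wells plus 3 SD, cut at about 25% in these data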;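 further: 0% = DMSO wells with enzyme and 100% = wells lacking Arfgap1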
Target sequence (Q62848 1-136 limits assumed): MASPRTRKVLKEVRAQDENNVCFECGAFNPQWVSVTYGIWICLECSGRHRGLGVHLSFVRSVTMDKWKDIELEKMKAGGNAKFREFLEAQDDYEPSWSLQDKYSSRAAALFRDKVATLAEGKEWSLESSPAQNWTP
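Material: truncated rat Arfgap1 GAP domain; Incubation: compound-enzyme preincubation 20 min, reaction 120 min, detection 60 min, 25 °C; Read-out: percent inhibition of Arfgap1-stimulated GTP hydrolysis; Technique: FP, GDP Alexa 633 tracer displaced from anti-GDP antibody, 620/688 nm; Controls: No-Arfgap1 wells (100%) versus DMSO full-reaction wells (0%); Replication: single well per compound.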
C2C12 statin: suppression of simvastatin myotoxicity; C2C12 myotubes + simvastatin, ATP luminescence, 48 h; scaled: DMSO 0, geranylgeraniol control 100; rescue of ATP level, % at 7.49 µM; hit rate 0.78% among 330,000; AID 602340;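 active means mean ATP rescue above about 67%, or every replicate alone reaching that limit, limit read from the data, passing the limit was not always enough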;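 further: myotubes were challenged with 10 µM simvastatin during compound exposure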
Mot1-301 SUMO: inhibitors of SUMOylation pathway: yeast Mot1-301 growth rescue | AID 2716 | growth rescue, % at 18.8 µM | hit rate 1% among 320,000 | S. cerevisiae Mot1-301 growth rescue, ATP luminescence, 38.5C; percent above DMSO median, 100 means doubled;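 active means every valid replicate shows activation above 250% relative to neutral control wells; inactive means the rest, any valid replicate at or below 250%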;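 further: OY570 slx delta 5 strain wells were the positive control but not used for scaling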
APOBEC3A inh: blocks human APOBEC3A ssDNA deamination | inhibition, % at 20 µM | P31941 | hit rate 0.41% among 330,000 | recombinant A3A, FAM/TAMRA ssDNA deamination fluorescence | AID 493011;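 active means at least 40% inhibition at 20 µM here, with at most 30% in a related deaminase screen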;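 further: plate controls were A3A with DMSO for no effect and wells lacking A3A enzyme for full effect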
Target sequence (P31941 whole entry, looked up): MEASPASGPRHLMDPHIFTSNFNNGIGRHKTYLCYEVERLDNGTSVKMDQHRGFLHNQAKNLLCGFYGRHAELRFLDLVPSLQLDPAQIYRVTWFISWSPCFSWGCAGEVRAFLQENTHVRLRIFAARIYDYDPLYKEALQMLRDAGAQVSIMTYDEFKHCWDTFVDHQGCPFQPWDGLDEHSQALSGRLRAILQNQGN
Mot1 SUMO dose: SUMO pathway inhibitors in yeast Mot1-301 growth. S. cerevisiae Mot1-301 galactose growth, ATP luminescence, 24 h; -100 = growth of slx-deleted rescue strain. shares compounds with Mot1-301 SUMO. AID 493004. 2,300 tested, under 10 active. growth activity, percent, % at 42 µM;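 active means Signal drops as the depositor expects, and the fitted half-maximal dose is no more than ten times the top valid tested dose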;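 further: more negative values mean stronger growth rescue toward the control strain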
* marks the source's active call; other numbers are inactive results; / = no result given; + = active, no number; [ ] = remark or other dose.

SMILES | A3G deaminase | ASAP1 inh | ARFGAP1 inhibitor | C2C12 statin | Mot1-301 SUMO | APOBEC3A inh | Mot1 SUMO dose
CN(C)c1ccc(/C=N/NC(=O)c2ccc3nc[nH]c3c2)cc1 | -7.3 | 3.2 | 5.8 | -8.0 | 135.2 | -1.6 | /
O=C(N/N=C/c1ccc(Cl)cc1Cl)c1cccc(F)c1 | 0.1 | -8.1 | 9.2 | -22.5 | 11.8 | 1.7 | /
CC1Cc2ccccc2N1C(=O)CN1CCN(S(=O)(=O)c2ccc3c(c2)OCCCO3)CC1 (stereo not given) | / | 9.3 | 6.0 | 4.8 | / | / | /
CCOC(=O)Cn1c(C)c(Br)c(=O)c2cccc(C)c21 | 1.5 | 0.6 | -0.7 | / | + | 5.6 | -0.4
CN1C(=O)/C(=C/c2ccc(OCc3ccccc3F)cc2)NC1=S | -7.0 | -1.8 | 10.6 | 9.5 | 375.4* | -1.8 | -0.4
Cc1noc(C)c1S(=O)(=O)Nc1ccc2c(c1)CC(=O)N([C@H](C)CO)C[C@H](C)[C@H](CN(C)S(C)(=O)=O)O2 | / | / | / | 14.2 | / | / | /
COc1cc(C(N)=O)cc(Br)c1OCc1ccccc1 | -5.2 | -1.9 | -8.3 | / | 8.4 | -0.5 | /
O=c1c2ccccc2ncn1-c1ccc(Cl)cc1Cl | -4.4 | -11.6 | 7.2 | / | 747.2* | 0.0 | 1.0
COc1ccc(C2=C(N)c3ccccc3C2=O)cc1 | 0.6 | / | / | -59.6 | 457.1* | -1.0 | -1.7
CCOc1ccc(OCC)c(NC(=O)C2COc3ccccc3O2)c1 (stereo not given) | -4.2 | 0.6 | 4.1 | -2.4 | 824.4* | -2.5 | 0.0
C[C@@H]1CN([C@@H](C)CO)C(=O)Cc2cc(NC(=O)Nc3ccc(F)cc3)ccc2O[C@H]1CN(C)CC1CCCCC1 | / | / | / | -0.1 | / | / | /
CC1CCCCC1N=CC1=C(O)CC(C)(C)CC1=O (stereo not given) | 3.2 | 5.1 | -5.1 | 22.7 | 385.3* | 1.5 | 0.0
CCOC(=O)CNS(=O)(=O)Cc1ccccc1 | -4.0 | -0.9 | 21.3 | 5.9 | -17.9 | -3.1 | /
Cc1ccc(NS(=O)(=O)c2ccc(NC(=O)C3CCCO3)cc2)cc1 (stereo not given) | -5.3 | 8.4 | 11.2 | 2.8 | 469.1* | -4.1 | 0.2
COc1ccccc1/C=C/C(=O)c1c2c(c(C)[nH]c1=O)CCCC2 | -3.6 | 5.9 | 18.5 | -183.6 | -12.9 | -0.9 | 0.4
O=C(NNc1ccccc1)C(CCO)C(=O)NNc1ccccc1 | 28.2 | 2.7 | 2.9 | / | 403.6* | -1.4 | 0.4
CC(=O)Nc1ccc(CN2CCCC(CO)(Cc3cccc(Cl)c3)C2)cc1 (stereo not given) | -5.9 | -7.2 | 0.7 | -3.9 | + | -6.9 | 0.4
CCCC(O)(c1ccc(OC)cc1)C(CN1CCOCC1)c1ccc(Cl)cc1 (stereo not given) | 1.0 | -11.2 | 9.8 | 61.9 | 89.5 | 4.1 | /
CSc1nc(-c2ccco2)nn1S(=O)(=O)c1ccc(C)cc1 | -4.3 | 4.2 | 7.5 | -2.9 | -1.3 | -1.5 | /
Nc1ccc2c(c1)OCCOCCOCCOCCOCCO2 | -2.0 | -4.2 | 4.7 | / | -22.7 | 2.3 | /
O=c1nc(-c2ccccc2)cn[nH]1 | -0.7 | 4.6 | -13.4 | / | 569.5* | 2.5 | 0.5
CC(=O)Nc1cccc(NC(=S)Nc2ccc(F)cc2F)c1 | -2.4 | 0.3 | -3.2 | 6.0 | 604.8* | 0.1 | -0.1
COCC(C)n1c(SCC(=O)NNC(=O)c2ccccc2)nc2ccccc2c1=O (stereo not given) | -2.5 | -9.3 | 3.5 | 7.2 | 439.2* | 1.2 | -0.1
S=c1[nH]nc(CSc2nc3ccccc3s2)n1Cc1ccccc1 | 7.6 | -7.6 | 8.9 | / | -13.7 | -2.6 | /
Cc1ccc(/C=C2\C(=N)N3N=C(CC(=O)N4CCCCC4)SC3=NC2=O)cc1 | -3.3 | -0.8 | -7.6 | -8.7 | 12.7 | -0.5 | /
SMILES | A3G deaminase | ASAP1 inh | ARFGAP1 inhibitor | C2C12 statin | Mot1-301 SUMO | APOBEC3A inh | Mot1 SUMO dose
CCN1CCN(CC(=O)N2N=CCC2c2ccccc2)CC1 (stereo not given) | -4.7 | -2.2 | 4.5 | -8.1 | 805.3* | 3.4 | 0.0
CCOc1ccc(NCC(=O)Nc2ccc(C)cc2C)cc1 | 1.0 | -4.2 | 7.0 | -51.9 | -11.0 | -1.2 | /
COc1cccc(NC(=O)CNC(=O)c2ccc(F)cc2)c1 | -7.3 | -3.2 | 10.6 | / | -17.7 | -5.6 | /
CCC(C)N1C(=O)CN(C2CCCCCC2)C(=O)C1c1ccccc1F (stereo not given) | -13.1 | -12.1 | -9.2 | / | 422.0* | -1.2 | -1.0
CCc1ccc(-c2nc(SCC(=O)N3CCOCC3)n[nH]2)cc1 | -3.6 | 2.8 | -11.9 | / | 526.5* | -1.4 | 1.0
CCC(=O)N1c2ccc(S(=O)(=O)N3CCN(c4ccc([N+](=O)[O-])cc4)CC3)cc2CC1C (stereo not given) | -2.2 | 6.6 | 3.0 | -21.8 | 456.4* | -0.6 | -0.5
COc1ccccc1C(=O)Nc1ccc2c(c1)OCCO2 | -4.4 | 16.2 | -2.9 | 9.5 | -3.2 | -5.6 | /
CN1C(=O)C(O)(CC(=O)c2ccccc2O)c2cc(Br)ccc21 (stereo not given) | -7.7 | 13.3 | -3.5 | 1.9 | -9.3 | 0.3 | 0.2
CCOC(=O)Cn1c(=O)oc2cc(S(=O)(=O)NC(C)(C)CC)ccc21 | -2.6 | 0.9 | 9.7 | 6.8 | 642.7* | -8.3 | 0.0
COc1cccc(-c2ccc3c(c2)O[C@H](CN(C)Cc2ccncc2)[C@H](C)CN([C@@H](C)CO)S3(=O)=O)c1 | / | / | / | -9.8 | / | / | /
CC(=O)N1CCN(C(=O)c2cc3ccccc3o2)CC1 | -9.6 | 7.0 | 8.3 | -7.1 | -6.6 | -4.1 | /
CCCNC(=O)Nc1ccc2c(c1)C(=O)N(C)[C@@H]1CC[C@@H](CC(=O)NCCCN(C)C)O[C@@H]1CO2 | / | / | / | -31.8 | / | / | /
CC1(C)CC(=O)C(C=Nc2ccc(O)c(N=CC3=C(O)CC(C)(C)CC3=O)c2)=C(O)C1 | 4.0 | 7.2 | 21.1 | / | 480.2* | 2.7 | 0.4
CC(C)[C@H](NS(=O)(=O)c1ccccc1)C(=O)OCC(=O)NC1CCCCC1 | -0.5 | -9.5 | 5.3 | -3.5 | -1.5 | 3.4 | /
COc1ccc(S(=O)(=O)N(C)C[C@@H]2Oc3c(NC(=O)Nc4ccc(C(F)(F)F)cc4)cccc3C(=O)N([C@@H](C)CO)C[C@@H]2C)cc1 | / | / | / | -24.8 | / | / | /
CCC1SC2=NC(C)=C(C(=O)OCCOC)C(c3ccc(C(=O)OC)cc3)N2C1=O (stereo not given) | -3.4 | -9.0 | 8.0 | -7.8 | 831.9* | -2.3 | -0.8

Source: PubChem BioAssay
